Test results from ChEMBL document CHEMBL1126061, “Cyclic RGD peptide analogues as antiplatelet antithrombotics” (J Med Chem, 1992).
pIC50: −log10 of the molar value. *1 amine or outer side, *2 acyl side, *3 side chain or, on linkers, in order; H or OH if unused. Where a SMILES comes first, the peptide text is derived from it. Bridges are numbered along the chain shown (N, C = ends). [ ]: non-standard residue; d: D form. Cys(O)(CH2CO) = O=C([C@H](C[S+]([O-])CC(=O)[*:3])N[*:1])[*:2]; X1 = C[C@@H](O)[C@@H](C(=O)[*:2])N(c1cccc(CC[*:3])c1)[*:1]

Target: Integrin alpha-IIb/beta-3 (Homo sapiens, UniProt P05106+P08514)
Sequence (P05106 27-788 limits assumed): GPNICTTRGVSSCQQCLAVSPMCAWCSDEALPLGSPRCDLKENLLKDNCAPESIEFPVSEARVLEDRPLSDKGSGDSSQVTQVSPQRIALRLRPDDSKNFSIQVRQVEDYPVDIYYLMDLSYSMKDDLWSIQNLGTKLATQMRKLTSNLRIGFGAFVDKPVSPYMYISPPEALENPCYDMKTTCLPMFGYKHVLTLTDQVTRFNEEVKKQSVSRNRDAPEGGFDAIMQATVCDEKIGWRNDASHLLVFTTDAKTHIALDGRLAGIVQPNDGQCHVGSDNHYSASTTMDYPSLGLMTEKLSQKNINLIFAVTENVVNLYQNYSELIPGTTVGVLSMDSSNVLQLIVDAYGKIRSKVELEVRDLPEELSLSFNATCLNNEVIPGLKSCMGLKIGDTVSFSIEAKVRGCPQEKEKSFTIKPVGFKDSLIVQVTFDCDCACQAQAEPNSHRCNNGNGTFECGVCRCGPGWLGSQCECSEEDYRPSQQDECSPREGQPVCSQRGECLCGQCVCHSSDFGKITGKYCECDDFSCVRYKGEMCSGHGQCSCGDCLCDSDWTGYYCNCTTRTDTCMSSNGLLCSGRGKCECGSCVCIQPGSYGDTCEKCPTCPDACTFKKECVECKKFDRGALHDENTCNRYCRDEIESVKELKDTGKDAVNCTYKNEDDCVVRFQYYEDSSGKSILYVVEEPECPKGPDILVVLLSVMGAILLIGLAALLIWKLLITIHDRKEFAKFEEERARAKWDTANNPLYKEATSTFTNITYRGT
Sequence (P08514 32-887 limits assumed): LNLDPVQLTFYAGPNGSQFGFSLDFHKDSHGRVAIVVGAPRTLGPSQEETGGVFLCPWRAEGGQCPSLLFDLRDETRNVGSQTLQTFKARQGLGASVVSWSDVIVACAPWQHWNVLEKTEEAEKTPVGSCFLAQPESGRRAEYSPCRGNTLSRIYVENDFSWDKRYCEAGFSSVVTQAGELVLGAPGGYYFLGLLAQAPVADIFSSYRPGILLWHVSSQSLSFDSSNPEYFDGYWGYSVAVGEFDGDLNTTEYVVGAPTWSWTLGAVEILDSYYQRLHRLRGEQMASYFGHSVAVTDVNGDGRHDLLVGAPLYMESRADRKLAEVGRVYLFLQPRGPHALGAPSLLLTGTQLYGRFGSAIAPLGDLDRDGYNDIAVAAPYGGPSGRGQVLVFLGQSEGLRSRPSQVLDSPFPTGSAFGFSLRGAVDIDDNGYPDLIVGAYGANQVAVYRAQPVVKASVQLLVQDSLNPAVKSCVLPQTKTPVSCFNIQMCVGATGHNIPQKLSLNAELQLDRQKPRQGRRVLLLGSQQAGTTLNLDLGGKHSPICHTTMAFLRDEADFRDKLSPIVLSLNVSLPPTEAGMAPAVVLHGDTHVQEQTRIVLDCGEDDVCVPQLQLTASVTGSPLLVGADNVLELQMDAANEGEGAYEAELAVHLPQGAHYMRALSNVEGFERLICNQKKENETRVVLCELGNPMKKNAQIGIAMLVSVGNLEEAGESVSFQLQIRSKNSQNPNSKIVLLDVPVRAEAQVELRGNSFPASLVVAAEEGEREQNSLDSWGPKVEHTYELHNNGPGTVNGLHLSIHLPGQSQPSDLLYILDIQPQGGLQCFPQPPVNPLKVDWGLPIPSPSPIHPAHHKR
Sequence (P08514 891-1039 limits assumed): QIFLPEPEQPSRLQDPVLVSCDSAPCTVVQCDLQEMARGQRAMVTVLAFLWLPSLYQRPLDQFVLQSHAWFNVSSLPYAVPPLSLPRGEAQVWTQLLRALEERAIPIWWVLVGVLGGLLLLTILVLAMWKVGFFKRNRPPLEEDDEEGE
Test: The compound was tested for the inhibition of fibrinogen receptor
Assay type: protein-complex assay
In short: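 Solid-phase ELISA: human fibrinogen (10 µg/mL) coated, BSA-blocked; samples plus purified human platelet GPIIbIIIa (40 µg/mL) incubated 1 h at room temperature. Bound receptor detected with anti-GPIIbIIIa antibody AP3 (1 µg/mL, 1 h), then goat anti-mouse HRP (1 h); OPD/H2O2 at pH 5, stopped with H2SO4, absorbance 492-405 nm. IC50 from four-parameter fit; n ≥ 3.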

N=C(N)NCCC[C@@H]1NC(=O)[C@@H](CC(=O)O)NC(=O)CSC[C@@H](C(=O)O)NC(=O)[C@H](CC(=O)O)NC(=O)CNC1=O
pIC50: 6.30

N=C(N)NCCC[C@@H]1NC(=O)CNC(=O)CCSC[C@@H](C(=O)O)NC(=O)[C@H](CC(=O)O)NC(=O)CNC1=O
pIC50: 7.12

N=C(N)NCCC[C@@H]1NC(=O)[C@H](Cc2ccc(O)cc2)NC(=O)C[S+]([O-])C[C@@H](C(=O)O)NC(=O)[C@H](CC(=O)O)NC(=O)CNC1=O (stereo in doubt; 70A)
pIC50: 8.82

CC[C@@H](C)[C@H]1NC(=O)CSC[C@@H](C(=O)O)NC(=O)[C@H](CC(=O)O)NC(=O)CNC(=O)[C@H](CCCN=C(N)N)NC1=O
pIC50: 7.74

N=C(N)NCCC[C@@H]1NC(=O)CNC(=O)C(c2ccc(-c3ccccc3)cc2)SC[C@@H](C(=O)O)NC(=O)[C@H](CC(=O)O)NC(=O)CNC1=O (stereo in doubt; 19A)
pIC50: 8.30

N=C(N)NCCC[C@@H]1NC(=O)[C@H](CC(N)=O)NC(=O)C[S+]([O-])C[C@@H](C(=O)O)NC(=O)[C@H](CC(=O)O)NC(=O)CNC1=O (stereo in doubt; 67B)
pIC50: 8.28

N=C(N)NCCC[C@@H]1NC(=O)CNC(=O)CSC[C@@H](C(N)=O)NC(=O)[C@H](CC(=O)O)NC(=O)CNC1=O ({CH2CO}-GRGDC-NH2; thioether N-5)
pIC50: 7.92

CC(C)[C@H](NC(=O)[C@H](CC(=O)O)NC(=O)CNC(=O)[C@H](CCCN=C(N)N)NC(=O)CN)C(=O)O (H-GRGDV-OH)
pIC50: 7.52

CC(C)C[C@@H]1NC(=O)CSC[C@@H](C(=O)O)NC(=O)[C@H](CC(=O)O)NC(=O)CNC(=O)[C@H](CCCNC(=N)N)NC1=O
pIC50: 8.52

N=C(N)NCCC[C@@H]1NC(=O)[C@@H](CO)NC(=O)CSC[C@@H](C(=O)O)NC(=O)[C@H](CC(=O)O)NC(=O)CNC1=O
pIC50: 7.66

N=C(N)NCCC[C@@H]1NC(=O)[C@@H](Cc2ccc(O)cc2)NC(=O)CSC[C@@H](C(=O)O)NC(=O)[C@H](CC(=O)O)NC(=O)CNC1=O ({CH2CO}-[dY]RGDC-OH; thioether N-5)
pIC50: 7.70

N=C(N)NCCC[C@@H]1NC(=O)[C@@H](Cc2ccccc2)NC(=O)CSC[C@@H](C(=O)O)NC(=O)[C@H](CC(=O)O)NC(=O)CNC1=O
pIC50: 7.46

N=C(N)NCCC[C@@H]1NC(=O)[C@H](Cc2ccc(O)cc2)NC(=O)C[S+]([O-])C[C@@H](C(N)=O)NC(=O)[C@H](CC(=O)O)NC(=O)CNC1=O (stereo partly drawn) (YRGD[Cys(O)(CH2CO)]-NH2; lactam N-5)
pIC50: 8.35

N=C(N)NCCC[C@@H]1NC(=O)[C@H](CCC(=O)O)NC(=O)C[S+]([O-])C[C@@H](C(=O)O)NC(=O)[C@H](CC(=O)O)NC(=O)CNC1=O (stereo in doubt; 73B)
pIC50: 7.17

N=C(N)NCCC[C@@H]1NC(=O)CNC(=O)C[S+]([O-])C[C@@H](C(=O)O)NC(=O)[C@H](CC(=O)O)NC(=O)CNC1=O (stereo in doubt; 66B)
pIC50: 7.60

N=C(N)NCCC[C@@H]1NC(=O)CNC(=O)C(c2ccc(-c3ccccc3)cc2)SC[C@@H](C(=O)O)NC(=O)[C@H](CC(=O)O)NC(=O)CNC1=O (stereo in doubt; 19B)
pIC50: 8.46

N=C(N)NCCC[C@@H]1NC(=O)CCNC(=O)CSC[C@@H](C(=O)O)NC(=O)[C@H](CC(=O)O)NC(=O)CNC1=O
pIC50: 7.92

NC(N)=NCCC[C@H](N)C(=O)NCC(=O)N[C@@H](CC(=O)O)C(=O)N[C@@H](Cc1ccc(O)cc1)C(=O)O (H-RGDY-OH)
pIC50: 7.15

CC(C)(C)C[C@@H]1NC(=O)CSC[C@@H](C(=O)O)NC(=O)[C@H](CC(=O)O)NC(=O)CNC(=O)[C@H](CCCNC(=N)N)NC1=O
pIC50: 8.44

CCC1SC[C@@H](C(=O)O)NC(=O)[C@H](CC(=O)O)NC(=O)CNC(=O)[C@H](CCCN=C(N)N)NC(=O)CNC1=O (stereo in doubt; 25A)
pIC50: 7.70

CCCC1SC[C@@H](C(=O)O)NC(=O)[C@H](CC(=O)O)NC(=O)CNC(=O)[C@H](CCCNC(=N)N)NC(=O)CNC1=O (stereo in doubt; 23A)
pIC50: 7.68

N=C(N)NCCC[C@@H]1NC(=O)CNC(=O)C(c2cccc3ccccc23)SC[C@@H](C(=O)O)NC(=O)[C@H](CC(=O)O)NC(=O)CNC1=O (stereo in doubt; 17B)
pIC50: 8.85

C[C@@H](O)[C@@H]1Nc2cccc(c2)CCSC[C@@H](C(=O)O)NC(=O)[C@H](CC(=O)O)NC(=O)CNC(=O)[C@H](CCCN=C(N)N)NC1=O (H-[X1]RGDC-OH; thioether 1-5)
pIC50: 8.77

N=C(N)NCCC[C@@H]1NC(=O)CNC(=O)C(c2ccc(C(F)(F)F)cc2)SC[C@@H](C(=O)O)NC(=O)[C@H](CC(=O)O)NC(=O)CNC1=O (stereo in doubt; 22B)
pIC50: 8.40

N=C(N)NCCC[C@@H]1NC(=O)CNC(=O)C(c2ccc3ccccc3c2)SC[C@@H](C(=O)O)NC(=O)[C@H](CC(=O)O)NC(=O)CNC1=O (stereo in doubt; 21A)
pIC50: 7.94

C[C@H](O)[C@H]1NC(=O)CSC[C@@H](C(=O)O)NC(=O)[C@H](CC(=O)O)NC(=O)CNC(=O)[C@H](CCCN=C(N)N)NC1=O
pIC50: 7.94

CSCC[C@H]1NC(=O)CSC[C@@H](C(=O)O)NC(=O)[C@H](CC(=O)O)NC(=O)CNC(=O)[C@H](CCCNC(=N)N)NC1=O
pIC50: 7.55

NC(=O)CC[C@H]1NC(=O)CSC[C@@H](C(=O)O)NC(=O)[C@H](CC(=O)O)NC(=O)CNC(=O)[C@H](CCCN=C(N)N)NC1=O
pIC50: 6.96

C[C@@H](O)[C@@H]1NC(=O)C[S+]([O-])C[C@@H](C(=O)O)NC(=O)[C@H](CC(=O)O)NC(=O)CNC(=O)[C@H](CCCN=C(N)N)NC1=O (stereo in doubt; 71B)
pIC50: 8.00

N=C(N)NCCC[C@@H]1NC(=O)[C@H](Cc2ccc(O)cc2)NC(=O)CSC[C@@H](C(N)=O)NC(=O)[C@H](CC(=O)O)NC(=O)CNC1=O ({CH2CO}-YRGDC-NH2; thioether N-5)
pIC50: 8.60

N=C(N)NCCC[C@@H]1NC(=O)[C@H](CCC(N)=O)NC(=O)CSC[C@@H](C(=O)O)NC(=O)[C@H](CC(=O)O)NC(=O)CNC1=O
pIC50: 7.37

N=C(N)NCCC[C@@H]1NC(=O)CNC(=O)C(c2cccc(C(F)(F)F)c2)SC[C@@H](C(=O)O)NC(=O)[C@H](CC(=O)O)NC(=O)CNC1=O (stereo in doubt; 24B)
pIC50: 8.24

CC(C)C[C@H]1NC(=O)CSC[C@@H](C(=O)O)NC(=O)[C@H](CC(=O)O)NC(=O)CNC(=O)[C@H](CCCNC(=N)N)NC1=O
pIC50: 7.42

N=C(N)NCCC[C@@H]1NC(=O)CNC(=O)CS(=O)(=O)C[C@@H](C(=O)O)NC(=O)[C@H](CC(=O)O)NC(=O)CNC1=O
pIC50: 7.74

N=C(N)NCCC[C@@H]1NC(=O)[C@@H](Cc2ccc(O)cc2)NC(=O)C[S+]([O-])C[C@@H](C(=O)O)NC(=O)[C@H](CC(=O)O)NC(=O)CNC1=O (stereo in doubt; 69B)
pIC50: 7.40

N=C(N)NCCC[C@@H]1NC(=O)[C@H](Cc2ccccc2)NC(=O)CSC[C@@H](C(=O)O)NC(=O)[C@H](CC(=O)O)NC(=O)CNC1=O
pIC50: 8.15

NCC(=O)N[C@@H](CCCN=C(N)N)C(=O)NCC(=O)N[C@@H](CC(=O)O)C(=O)N[C@@H](CC(=O)O)C(=O)O (H-GRGDD-OH)
pIC50: 6.64

C[C@@H](O)[C@@H]1NC(=O)C[S+]([O-])C[C@@H](C(=O)O)NC(=O)[C@H](CC(=O)O)NC(=O)CNC(=O)[C@H](CCCN=C(N)N)NC1=O (stereo in doubt; 71A)
pIC50: 8.74

N=C(N)NCCC[C@@H]1NC(=O)CNC(=O)[C@@H](Cc2ccccc2)SC[C@@H](C(=O)O)NC(=O)[C@H](CC(=O)O)NC(=O)CNC1=O
pIC50: 7.54

C[C@@H]1NC(=O)CSC[C@@H](C(=O)O)NC(=O)[C@H](CC(=O)O)NC(=O)CNC(=O)[C@H](CCCNC(=N)N)NC1=O ({CH2CO}-ARGDC-OH; thioether N-5)
pIC50: 8.60

CC(C)[C@H]1NC(=O)CSC[C@@H](C(=O)O)NC(=O)[C@H](CC(=O)O)NC(=O)CNC(=O)[C@H](CCCNC(=N)N)NC1=O
pIC50: 7.77

N=C(N)NCCC[C@@H]1NC(=O)[C@H](CC(N)=O)NC(=O)C[S+]([O-])C[C@@H](C(=O)O)NC(=O)[C@H](CC(=O)O)NC(=O)CNC1=O (stereo in doubt; 67A)
pIC50: 8.22

N=C(N)NCCC[C@@H]1NC(=O)[C@H](CC(=O)O)NC(=O)CSC[C@@H](C(=O)O)NC(=O)[C@H](CC(=O)O)NC(=O)CNC1=O
pIC50: 7.60

N=C(N)NCCC[C@@H]1NC(=O)[C@H](Cc2cnc[nH]2)NC(=O)CSC[C@@H](C(=O)O)NC(=O)[C@H](CC(=O)O)NC(=O)CNC1=O
pIC50: 8.52

N=C(N)NCCC[C@@H]1NC(=O)[C@@H](Cc2ccc(O)cc2)NC(=O)CS(=O)(=O)C[C@@H](C(=O)O)NC(=O)[C@H](CC(=O)O)NC(=O)CNC1=O
pIC50: 8.68

CC(=O)NCC(=O)N[C@@H](CCCNC(=N)N)C(=O)NCC(=O)N[C@@H](CC(=O)O)C(=O)N[C@H](C(=O)O)C(C)C (Ac-GRGDV-OH)
pIC50: 7.92

N=C(N)NCCC[C@@H]1NC(=O)CNC(=O)C(c2ccccc2)SC[C@@H](C(=O)O)NC(=O)[C@H](CC(=O)O)NC(=O)CNC1=O (stereo in doubt; 18A)
pIC50: 7.82

CCC1SC[C@@H](C(=O)O)NC(=O)[C@H](CC(=O)O)NC(=O)CNC(=O)[C@H](CCCN=C(N)N)NC(=O)CNC1=O (stereo in doubt; 25B)
pIC50: 8.22

N=C(N)NCCC[C@@H]1NC(=O)CNC(=O)C(c2ccccc2C(F)(F)F)SC[C@@H](C(=O)O)NC(=O)[C@H](CC(=O)O)NC(=O)CNC1=O (stereo in doubt; 20B)
pIC50: 8.57

N=C(N)NCCC[C@@H]1NC(=O)[C@@H](Cc2ccc(O)cc2)NC(=O)C[S+]([O-])C[C@@H](C(=O)O)NC(=O)[C@H](CC(=O)O)NC(=O)CNC1=O (stereo in doubt; 69A)
pIC50: 8.14

N=C(N)NCCC[C@@H]1NC(=O)CNC(=O)C(c2ccccc2)SC[C@@H](C(=O)O)NC(=O)[C@H](CC(=O)O)NC(=O)CNC1=O (stereo in doubt; 18B)
pIC50: 9.30

N=C(N)NCCC[C@@H]1NC(=O)[C@H](Cc2ccc(O)cc2)NC(=O)C[S+]([O-])C[C@@H](C(=O)O)NC(=O)[C@H](CC(=O)O)NC(=O)CNC1=O (stereo in doubt; 70B)
pIC50: 8.32

N=C(N)NCCC[C@@H]1NC(=O)CNC(=O)C(c2ccc3ccccc3c2)SC[C@@H](C(=O)O)NC(=O)[C@H](CC(=O)O)NC(=O)CNC1=O (stereo in doubt; 21B)
pIC50: 8.55
